Tests used:
[1] = tested on: Plasmodium falciparum; test: Antiplasmodial activity against Plasmodium falciparum W2 after 24 hrs by [3H]hypoxanthine incorporation assay; assay type: functional, organism-based
Summary of the method: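 Chloroquine-resistant, mefloquine-sensitive W2 clone grown in human O+ erythrocytes in RPMI 1640 with 10% human plasma; 1–2% parasitemia, 2.5% hematocrit. Five concentrations in 4% DMSO in hypoxanthine-free RPMI, 24 h. [3H]-hypoxanthine uptake vs untreated wells; IC50 from triplicates, mefloquine standard.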

[2] = tested on: Entamoeba histolytica; test: Antiamoebic activity against Entamoeba histolytica HM1:IMSS after 72 hrs by microplate method; assay type: functional, organism-based; conditions: HM-1:IMSS
Summary of the method: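 Trophozoites grown in TYI-S-33 medium; samples dissolved in DMSO then medium to 1 mg/mL, diluted to 0.1 mg/mL, twofold serial dilutions in plate; final DMSO ≤0.1%. 10^5 organisms/mL added, plate gassed with nitrogen 10 min, 37 °C for 72 h. OD at 490 nm; % inhibition vs log dose, linear regression for IC50. Triplicates, repeated thrice; metronidazole standard.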

[3] = Cytotoxicity against BALB/c mouse splenocyte by [3H]thymidine incorporation assay; assay type: cell-based
Summary of the method: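 Splenocytes (5 × 10^6 per well) in DMEM with 10% FCS and 50 µg/mL gentamycin; tested at 1.1, 3.3, 11, 33 and 100 µg/mL in triplicate with 3H-thymidine (1 µCi per well), 24 h, 37 °C, 5% CO2. Value is highest non-cytotoxic concentration, i.e. reducing incorporation by under 10% versus untreated.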

[4] = Inhibition of beta-hematin formation after 18 hrs by microtiter plate assay; assay type: functional

Row | Compound | IC50 [1] | IC50 [2] | highest non-cytotoxic concentration [3] | IC50 [4]
1 | S=C(N/N=C/c1ccco1)N1CCCCCC1 | 35.8 µM | 12.1 µM | > 100 µg/mL | 
2 | S=C(N/N=C/c1ccco1)NC1CCCCC1 | 20.3 µM | 10.1 µM | 33 µg/mL | 
3 | CC1CCN(C(=S)N/N=C/c2ccco2)CC1 | 36.2 µM | 8.02 µM | 100 µg/mL | 
4 | CN(C(=S)N/N=C/c1ccco1)C1CCCCC1 | 21.8 µM | 9.07 µM | > 100 µg/mL | 
5 | CCN(CC)CCCC(C)Nc1ccnc2cc(Cl)ccc12.O=P(O)(O)O.O=P(O)(O)O (centres undefined) [CHLOROQUINE PHOSPHATE] |  |  |  | 1.3 µg/mL
6 | OC(c1cc(C(F)(F)F)nc2c(C(F)(F)F)cccc12)C1CCCCN1 (centres undefined) [MEFLOQUINE] | 0.039 µM |  |  | 
